CRFR2-BP ag = agonists of CRF-BP/CRF-R2 complex, primary screen, cell-based, HEK293, calcium dye fluorescence, uHTS. actives 0.46% (n = 350,000). calcium dye fluorescence (FLIPR); percent of saturating CRF peptide response. CRF-binding protein / CRF receptor 2 complex (human). activation, % at 13.2 µM. AID 588473, 2011;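 active means activation of at least 50%, plus an integration ratio under a set limit after plate pattern correction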;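 further: plate controls were neutral control wells without compound for no effect and CRF at EC100 for full effect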
HNF4A DNA FP = change in binding of human HNF4A to DNA, primary screen, biochemical, fluorescence polarization, FITC-DNA. 1 h. activity change, % at 10 µM. actives 0.3% (n = 360,000). Hepatocyte nuclear factor 4-alpha (Homo sapiens), P41235; in the data active means activity change above about 30%, passing the limit was not always enough
TPT1 inh = Candida albicans TPT1 enzyme inhibitors, primary screen, biochemical, fluorescence polarization; AID 1962, 2009; actives 0.81% (n = 300,000); inhibition, % at 5 µM; recombinant caTPT1, FP RNA substrate dephosphorylation;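 active means inhibition above the mean of all tested compounds plus 3 SD, set per screening campaign, cut at about 24% in these data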;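 further: plate controls were DMSO alone for no effect and ferristatin control at 100 nM for full effect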
CSN deneddyl inh = inhibitors of CSN-mediated cullin deneddylation, primary screen, biochemical, fluorescence polarization, uHTS; COP9 signalosome complex subunit 5 (Homo sapiens), Q92905; Purified CSN, SCF-Nedd8-OG deneddylation; inhibition, % at 12.5 µM; actives 0.38% (n = 360,000); AID 651999, 2013;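 active means pattern-corrected inhibition above about 35%, with an unprinted fluorescence ratio check between 0.5 and 1.5, limit read from the data, passing the limit was not always enough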;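 further: 0% = enzyme with substrate and 100% = substrate without enzyme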
Target sequence (Q92905 whole entry, looked up, one chain of several): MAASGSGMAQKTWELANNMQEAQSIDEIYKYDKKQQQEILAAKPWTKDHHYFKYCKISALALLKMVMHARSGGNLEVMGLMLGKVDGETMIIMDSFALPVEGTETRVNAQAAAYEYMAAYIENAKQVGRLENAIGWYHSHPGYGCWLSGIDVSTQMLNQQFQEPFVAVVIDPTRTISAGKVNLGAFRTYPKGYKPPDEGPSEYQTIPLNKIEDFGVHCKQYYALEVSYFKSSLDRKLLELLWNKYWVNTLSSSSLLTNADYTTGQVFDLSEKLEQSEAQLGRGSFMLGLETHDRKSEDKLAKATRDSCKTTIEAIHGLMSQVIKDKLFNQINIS
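Assay system: HEK293T-derived human Csn5 enzyme; quantity: 0.24 nM enzyme; medium: Tris/NaCl/DTT buffer, pH 7.5; also added: substrate SCFSkp2-Nedd8OG, 10 nM; doses: 12.5 µM compound; schedule: 90 min reaction at room temperature; signal: FP; read-out: % inhibition of substrate cleavage by Csn5; benchmarks: substrate-only high control, full reaction low control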
CRFBP-R2 block = antagonists of CRF-BP/CRF-R2 complex, primary screen, cell-based, HEK293, calcium dye fluorescence, uHTS; AID 588475, 2011; inhibition, % at 11.8 µM; actives 0.59% (n = 350,000); CRF-induced calcium fluorescence;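 active means inhibition of the ligand-induced calcium signal above about 50% at the single tested concentration, limit read from the data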
Rpn11 inh = Rpn11 (PSMD14) deubiquitinase inhibitors, primary screen, biochemical, fluorescence polarization, uHTS | 26S proteasome non-ATPase regulatory subunit 14 (Homo sapiens), O00487 | human 26S proteasome, Ub4-pepOG fluorescence polarization; 20S core pre-blocked with epoxomicin | calls only at 20 µM | actives 0.59% (n = 360,000);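 active means inhibition at 20 µM, scaled to each plate's controls, above about 33%, limit read from the data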
caTPT1 confirm = Candida albicans TPT1 inhibitors, confirmation, biochemical, fluorescence polarization, triplicate | shares compounds with TPT1 inh | recombinant caTPT1, RNase T1 coupled | inhibition, % at 5 µM | actives 74% (n = 2,400) | AID 2149, 2009;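 active means inhibition above the primary screen limit, the mean inhibition of all tested compounds plus 3 SD, cut at about 25% in these data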
RNase T1 counter = RNase T1 inhibitors, counter-screen for TPT1 inhibitor project, biochemical, fluorescence polarization; inhibition, % at 5 µM; shares compounds with TPT1 inh; actives 83% (n = 2,400); RNase T1 cleavage, 1536-well;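 active means inhibition above the solvent-only control well mean plus 3 SD, limit set per screening run, cut at about 23% in these data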;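 further: plate controls were DMSO wells with enzyme for no effect and wells without RNase T1 for full effect; inhibitors block cleavage so intact labeled substrate keeps polarization high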
Target sequence (P00651 whole entry, looked up): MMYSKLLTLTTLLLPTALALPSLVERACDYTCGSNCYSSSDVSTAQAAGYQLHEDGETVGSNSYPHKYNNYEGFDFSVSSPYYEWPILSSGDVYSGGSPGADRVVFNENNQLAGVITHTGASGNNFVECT
Numbers without * were called inactive; i = inactive; . = not tested or not shown; + = active, no number. Shown are actives, neighbours in structure and some others; about 2.3% of the full set was active somewhere.

SMILES	CRFR2-BP ag	HNF4A DNA FP	TPT1 inh	CSN deneddyl inh	CRFBP-R2 block	Rpn11 inh	caTPT1 confirm	RNase T1 counter
COc1cc(C=O)ccc1OCCOCCOc1ccc(Cl)cc1	0.8	1.6	-0.3	-2.3	1.1	i	.	.
COc1cc(/C=C/c2c([N+](=O)[O-])c(=O)n(C)c(=O)n2C)cc(OC)c1OC	-0.1	2.9	-3.1	-1.9	-7.4	i	.	.
CCCCOc1ccc(C(=O)NCC(=O)NNC(=O)c2ccco2)cc1	1.0	-1.5	.	-1.9	7.2	i	.	.
CC(C)(C)c1cnnn1-c1ccc(/C=N/Nc2ccc([N+](=O)[O-])cc2)cc1	8.6	12.4	25.7*	0.8	-52.3	i	39.6*	53.0*
COc1ccc(C2(CNC(=O)c3ccc(C)cc3)CCOCC2)cc1	-0.2	-0.9	-3.1	2.1	26.0	i	.	.
Oc1c(C=Nc2cccc3cccnc23)sc2ccccc12	.	.	171.8*	.	.	.	151.5*	138.0*
O=C(CSc1ccc(-c2ccccc2)nn1)N1CCN(c2ccccc2)CC1	-1.1	4.1	-2.7	-2.3	1.8	i	.	.
Cc1ccc(NC(=O)c2noc3c2CCCCC3)cc1	-2.4	-2.4	2.5	-0.4	-33.7	i	.	.
CCN1C(=O)/C(=C/C=C2/SCCN2C)SC1=S	59.2*	196.7	+	103.2	-18.2	.	168.2*	157.4*
O=C1/C(=C\c2cc([N+](=O)[O-])ccc2O)SC(=S)N1Cc1ccc(Cl)cc1	140.0*	58.9	43.2*	-73.4	-84.8	.	47.4*	57.1*
O=C1/C(=C/c2c[nH]c3ccccc23)CCC/C1=C\c1c[nH]c2ccccc12	6.0	105.4	50.7*	26.2	-31.4	.	147.4*	136.7*
O=C1/C(=C\c2cccc(O)c2O)SC(=S)N1Cc1ccccc1	-0.9	1.6	4.8	0.9	-27.9	i	.	.
CN(c1ccccc1)c1ccc(/C=C/[N+](=O)[O-])cc1	75.5*	1.8	41.9*	6.0	-161.9	i	54.7*	71.4*
CCOC(=O)Cn1cnc2sc3c(c2c1=O)CCC3	0.2	0.1	35.9*	4.0	4.4	i	14.7	22.7*
COC(=O)c1ccc(OCCN2C3=NCCN3c3ccccc32)cc1	0.7	0.4	37.4*	-4.2	-8.4	i	1.5	3.7
CCN(CC)CCCOc1ccc(Cl)c(Cl)c1	-0.2	-1.3	134.2*	-0.4	-4.0	i	8.5	14.9
Cc1sc2nc(COC(=O)c3ccc(N4CCCC4)c([N+](=O)[O-])c3)[nH]c(=O)c2c1C	21.5	28.1	69.3*	8.7	-18.4	.	69.4*	78.2*
COc1ccc(C(=O)N2CCOC2CNC(=O)C(=O)NCc2ccc(F)cc2)cc1 (stereo unspecified)	0.9	3.7	-0.2	-1.1	3.5	i	.	.
COc1cc2c(cc1OC)CN(CC(=O)Nc1ccc(S(=O)(=O)N3CCCC3)cc1)CC2	-1.8	-0.5	0.4	-0.2	2.5	i	.	.
Cc1cc(/C=C2\C(=N)N3N=C(c4ccco4)SC3=NC2=O)c(C)n1Cc1ccccc1	45.1	-12.0	12.6	14.0	-31.3	i	.	.
Cc1ccc(NC(=O)CN(C)C(=O)CNC(=O)c2cccs2)cc1	-0.3	-3.9	1.9	4.0	-14.5	i	.	.
CC1(C(=O)Nc2cccc(S(=O)(=O)N3CCOCC3)c2)Cc2ccccc2C(=O)O1 (stereo unspecified)	0.2	1.0	-0.8	-1.4	0.9	i	.	.

Screening results from PubChem BioAssay.
